# Experimental data published in ChEMBL document CHEMBL5303300, “EUbOPEN Chemogenomics Library - Multiplex” (2023).
# “And” between values parts separate entries of the source, which are not always exact repeats. Identical values can stand only once.
# System: Fibroblast
# Assay: Multiplex assay against human fibroblast
# Format: toxicity, cell-based
# Conditions: number of replicates 2
# How it was run: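 On a CQ1 microscope at 37°C and 5% CO2, live cells were imaged after compound addition. They had been stained at seeding with Hoechst33342, BioTracker Green Microtubule Cytoskeleton Dye, MitoTracker Red and Annexin V Alexa Fluor 680. CellPathfinder machine-learning gating assigned cells to Hoechst high-intensity objects or normal cells, normal cells to healthy, pyknosed or fragmented nuclei, and pyknosed cells to mitotic or apoptotic. Tubulin, mitochondrial-mass and membrane-permeability phenotypes are per cents of healthy-nucleus cells.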
# [1] = 12 h, 1 µM, compound concentration 1 uM
# [2] = 12 h, 10 µM, compound concentration 10 uM
# [3] = 24 h, 1 µM, compound concentration 1 uM
# [4] = 24 h, 10 µM, compound concentration 10 uM
# [5] = 48 h, 1 µM, compound concentration 1 uM
# [6] = 48 h, 10 µM, compound concentration 10 uM
structure (smiles),measurement,setting,value
COc1cc(Br)c(S(=O)(=O)Nc2ccc(C(F)(F)F)c(O[C@@H]3CCN(C)C3)c2)cc1OC,Population Apoptotic (%),[1],54% and 48%
same,Population Fragmented Nuclei (%),[1],13% and 15%
same,Population Healthy Nuclei (%),[1],71% and 63%
same,Population Hoechst High Intensity Objects (%),[1],0%
same,Population Membrane Permeable-Phenotype (%),[1],3% and 4%
same,Population Mitochondria Different-Phenotype (%),[1],0%
same,Population Mitotic Cells (%),[1],45% and 51%
same,Population Normal (%),[1],100% and 99%
same,Population Pyknosed Nuclei (%),[1],14% and 21%
same,Population Tubulin-Different-Phenotype (%),[1],8% and 14%
same,Total Cell Count,[1],161 and 215
same,Population Apoptotic (%),[2],42% and 34%
same,Population Fragmented Nuclei (%),[2],12% and 15%
same,Population Healthy Nuclei (%),[2],61% and 63%
same,Population Hoechst High Intensity Objects (%),[2],0%
same,Population Membrane Permeable-Phenotype (%),[2],8% and 7%
same,Population Mitochondria Different-Phenotype (%),[2],1% and 0%
same,Population Mitotic Cells (%),[2],57% and 65%
same,Population Normal (%),[2],100%
same,Population Pyknosed Nuclei (%),[2],25% and 21%
same,Population Tubulin-Different-Phenotype (%),[2],36% and 23%
same,Total Cell Count,[2],164 and 244
same,Population Apoptotic (%),[3],50% and 65%
same,Population Fragmented Nuclei (%),[3],12% and 16%
same,Population Healthy Nuclei (%),[3],67% and 62%
same,Population Hoechst High Intensity Objects (%),[3],0%
same,Population Membrane Permeable-Phenotype (%),[3],6% and 7%
same,Population Mitochondria Different-Phenotype (%),[3],0% and 3%
same,Population Mitotic Cells (%),[3],50% and 34%
same,Population Normal (%),[3],99% and 100%
same,Population Pyknosed Nuclei (%),[3],19% and 20%
same,Population Tubulin-Different-Phenotype (%),[3],13% and 16%
same,Total Cell Count,[3],157 and 207
same,Population Apoptotic (%),[4],53% and 68%
same,Population Fragmented Nuclei (%),[4],17% and 15%
same,Population Healthy Nuclei (%),[4],63% and 69%
same,Population Hoechst High Intensity Objects (%),[4],0%
same,Population Membrane Permeable-Phenotype (%),[4],10% and 6%
same,Population Mitochondria Different-Phenotype (%),[4],4% and 3%
same,Population Mitotic Cells (%),[4],46% and 31%
same,Population Normal (%),[4],100%
same,Population Pyknosed Nuclei (%),[4],19% and 15%
same,Population Tubulin-Different-Phenotype (%),[4],36% and 23%
same,Total Cell Count,[4],163 and 231
same,Population Apoptotic (%),[5],66% and 76%
same,Population Fragmented Nuclei (%),[5],11% and 18%
same,Population Healthy Nuclei (%),[5],72% and 69%
same,Population Hoechst High Intensity Objects (%),[5],0%
same,Population Membrane Permeable-Phenotype (%),[5],5% and 4%
same,Population Mitochondria Different-Phenotype (%),[5],1%
same,Population Mitotic Cells (%),[5],33% and 24%
same,Population Normal (%),[5],100%
same,Population Pyknosed Nuclei (%),[5],15% and 12%
same,Population Tubulin-Different-Phenotype (%),[5],10% and 7%
same,Total Cell Count,[5],154 and 204
same,Population Apoptotic (%),[6],64% and 55%
same,Population Fragmented Nuclei (%),[6],19% and 16%
same,Population Healthy Nuclei (%),[6],71%
same,Population Hoechst High Intensity Objects (%),[6],0%
same,Population Membrane Permeable-Phenotype (%),[6],9% and 4%
same,Population Mitochondria Different-Phenotype (%),[6],0% and 1%
same,Population Mitotic Cells (%),[6],35% and 44%
same,Population Normal (%),[6],100%
same,Population Pyknosed Nuclei (%),[6],8% and 12%
same,Population Tubulin-Different-Phenotype (%),[6],17% and 9%
same,Total Cell Count,[6],156 and 218
CN(C)CCN(Cc1ccc(-c2ccc(CNCCc3ccccc3)cc2)cc1)C(=O)CCC1CCCC1.Cl.Cl,Population Apoptotic (%),[1],25% and 30%
same,Population Fragmented Nuclei (%),[1],20% and 26%
same,Population Healthy Nuclei (%),[1],56% and 57%
same,Population Hoechst High Intensity Objects (%),[1],0%
same,Population Membrane Permeable-Phenotype (%),[1],3% and 4%
same,Population Mitochondria Different-Phenotype (%),[1],11% and 14%
same,Population Mitotic Cells (%),[1],74% and 69%
same,Population Normal (%),[1],100% and 99%
same,Population Pyknosed Nuclei (%),[1],22% and 16%
same,Population Tubulin-Different-Phenotype (%),[1],68% and 55%
same,Total Cell Count,[1],254 and 325
same,Population Apoptotic (%),[2],84% and 86%
same,Population Fragmented Nuclei (%),[2],4% and 8%
same,Population Healthy Nuclei (%),[2],3% and 1%
same,Population Hoechst High Intensity Objects (%),[2],2% and 0%
same,Population Mitotic Cells (%),[2],15% and 13%
same,Population Normal (%),[2],97% and 99%
same,Population Pyknosed Nuclei (%),[2],92% and 90%
same,Population Tubulin-Different-Phenotype (%),[2],50% and 100%
same,Total Cell Count,[2],199 and 160
same,Population Apoptotic (%),[3],55% and 66%
same,Population Fragmented Nuclei (%),[3],13% and 19%
same,Population Healthy Nuclei (%),[3],67% and 68%
same,Population Hoechst High Intensity Objects (%),[3],0%
same,Population Membrane Permeable-Phenotype (%),[3],3% and 1%
same,Population Mitochondria Different-Phenotype (%),[3],23% and 29%
same,Population Mitotic Cells (%),[3],44% and 33%
same,Population Normal (%),[3],99%
same,Population Pyknosed Nuclei (%),[3],18% and 11%
same,Population Tubulin-Different-Phenotype (%),[3],72% and 60%
same,Total Cell Count,[3],239 and 294
same,Population Apoptotic (%),[4],87% and 90%
same,Population Fragmented Nuclei (%),[4],6% and 12%
same,Population Healthy Nuclei (%),[4],1%
same,Population Hoechst High Intensity Objects (%),[4],1%
same,Population Membrane Permeable-Phenotype (%),[4],33%
same,Population Mitotic Cells (%),[4],12% and 9%
same,Population Normal (%),[4],98%
same,Population Pyknosed Nuclei (%),[4],92% and 85%
same,Total Cell Count,[4],199 and 156
same,Population Apoptotic (%),[5],86% and 65%
same,Population Fragmented Nuclei (%),[5],19% and 27%
same,Population Healthy Nuclei (%),[5],74% and 66%
same,Population Hoechst High Intensity Objects (%),[5],0%
same,Population Membrane Permeable-Phenotype (%),[5],1%
same,Population Mitochondria Different-Phenotype (%),[5],9% and 11%
same,Population Mitotic Cells (%),[5],13% and 35%
same,Population Normal (%),[5],100%
same,Population Pyknosed Nuclei (%),[5],5% and 6%
same,Population Tubulin-Different-Phenotype (%),[5],41% and 38%
same,Total Cell Count,[5],255 and 321
same,Population Apoptotic (%),[6],83% and 93%
same,Population Fragmented Nuclei (%),[6],12% and 22%
same,Population Healthy Nuclei (%),[6],6% and 13%
same,Population Hoechst High Intensity Objects (%),[6],0%
same,Population Membrane Permeable-Phenotype (%),[6],8% and 14%
same,Population Mitochondria Different-Phenotype (%),[6],41% and 19%
same,Population Mitotic Cells (%),[6],16% and 7%
same,Population Normal (%),[6],100%
same,Population Pyknosed Nuclei (%),[6],81% and 63%
same,Population Tubulin-Different-Phenotype (%),[6],50% and 76%
same,Total Cell Count,[6],200 and 157
